High-throughput results: PubChem, Broad Institute
The list is not random: actives were taken first. Their share in the collection is about 0.98%.
ERAP1 inh = blocks human ERAP1 aminopeptidase activity | Q9NZ08 | recombinant ERAP1, Leu-AMC fluorescence, 60 min | inhibition, % at 10.7 µM | hit rate 0.15% among 340,000 | AID 652197;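 active = mean replicate inhibition of at least 30%, or all replicates individually reaching that 30% level; inactive = mean below 30% and not every replicate reaching it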;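 note: 0% = neutral control wells and 100% = L-leucinethiol positive control wells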
Rtt109 Vps75 = inhibitors of Candida albicans Rtt109/Vps75 histone acetyltransferase; purified Rtt109/Vps75, ThioGlo CoA-SH fluorescence, 4 h; Q5AAJ8; inhibition, % at 34.9 µM; AID 540336; hit rate 0.16% among 330,000;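 active = inhibition of at least 50% in every replicate; inconclusive = best replicate reaches 50% inhibition but some replicates fall short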
Target sequence (Q5AAJ8 whole entry, looked up): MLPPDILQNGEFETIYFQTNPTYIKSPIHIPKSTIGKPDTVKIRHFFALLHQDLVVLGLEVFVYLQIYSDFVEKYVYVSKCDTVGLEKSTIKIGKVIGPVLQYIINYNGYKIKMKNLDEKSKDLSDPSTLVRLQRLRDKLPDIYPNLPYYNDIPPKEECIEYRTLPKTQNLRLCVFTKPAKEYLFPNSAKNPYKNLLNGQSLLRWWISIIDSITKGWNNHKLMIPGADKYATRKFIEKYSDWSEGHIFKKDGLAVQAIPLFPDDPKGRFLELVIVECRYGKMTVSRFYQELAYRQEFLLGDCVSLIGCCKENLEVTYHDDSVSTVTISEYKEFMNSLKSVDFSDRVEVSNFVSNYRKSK
C2C12 statin = suppressors of simvastatin-induced myotoxicity in C2C12 myotubes. ATP luminescence, 48 h; scaled: DMSO 0, geranylgeraniol control 100. rescue of ATP level, % at 7.49 µM. hit rate 0.78% among 330,000;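 active = mean ATP rescue above about 67%, or every replicate alone reaching that limit, limit read from the data, passing the limit was not always enough; inconclusive = no clear call, values can overlap the other calls; inactive = mean under the limit and some replicate under it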;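 note: myotubes were challenged with 10 µM simvastatin during compound exposure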
PGC1a acetyl inh = modulators of PGC1a acetylation. U2OS PGC1a acetylation, AlphaScreen anti-acetyl-lysine; with virally co-expressed GCN5 acetyltransferase. inhibition, % at 15.6 µM. hit rate 0.17% among 350,000. AID 651687;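 active = every replicate shows inhibition of at least 40%; inconclusive = mean inhibition at least 40% but some replicate below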;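 note: 0% = neutral control wells and 100% = positive control wells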
S100A4 MyoIIA = inhibitors of human S100A4 binding to myosin IIA peptide. P26447. S100A4/TAMRA-MyoIIA peptide fluorescence polarization. inhibition, % at 10.7 µM. hit rate 0.14% among 360,000. AID 652163;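 active = mean inhibition of at least 70% across replicates, with every replicate also reaching that level; inconclusive = mean inhibition reaches 70% but some replicates fall short; inactive = mean inhibition below 70%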
Target sequence (P26447 whole entry, looked up): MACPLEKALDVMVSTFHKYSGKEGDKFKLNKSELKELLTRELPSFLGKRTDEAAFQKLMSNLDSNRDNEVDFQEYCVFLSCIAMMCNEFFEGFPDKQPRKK
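Material: human S100A4 monomer with TAMRA-labelled myosin IIA peptide; buffer or medium: HEPES pH 7.2 with CaCl2, KCl, NaCl, DTT, Triton; compound dosing: one concentration per compound; schedule: 5 min incubation before reading; benchmarks: neutral control DMSO, positive control TFP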
* marks the source's active call; other numbers are inactive results; ? = inconclusive; . = no result shown; ! = not confirmed by another sample.

SMILES	ERAP1 inh	Rtt109 Vps75	C2C12 statin	PGC1a acetyl inh	S100A4 MyoIIA
Cc1cccc(C)c1NC(=O)/C(C#N)=C/c1cccs1	.	11.0	84.2*	0.0	.
CC(=O)C(C(c1ccccc1)N1CCOCC1)N1CCOCC1 (stereo not drawn)	-5.2	-10.8	-1.9	6.4	-0.9
CN1C(=O)c2cc(NC(=O)c3ccc(F)c(F)c3)ccc2OC[C@H]2O[C@@H](CC(=O)Nc3ccc4c(c3)COC4)CC[C@@H]21	-2.5	.	101.5*	2.6	2.3
CCOC(=O)C1=C(N)c2ccccc2CC1C(C)C (stereo not drawn)	.	2.5	122.7*	2.2	.
O=C(CCN1CCc2ccccc2CC1)c1ccc2c(c1)OCCO2	.	176.8*	0.4	-12.2	.
COCCn1c(-c2ccccc2F)n[nH]c1=S	.	7.4	137.2*	-0.5	.
Cn1c(-c2ccccc2)cc(=O)c2ccccc21	.	1.7	9.5	6.4	.
COC(=O)C[C@@H]1C[C@@H]2c3cc(NC(=O)Cc4ccncc4)ccc3O[C@@H]2[C@H](CO)O1	0.6	.	2.0	1.1	-65.2
CC(=O)N(c1ccc2oc(=O)sc2c1)S(=O)(=O)c1cccs1	.	4.0	1.5	11.8	.
CCSc1nc2sc3c(c2c(=O)n1-c1ccc(OC)cc1)CCN(C)C3	-1.2	-5.3	100.7*	4.6	1.4
O=C1OC(NC(=O)c2ccccc2)C(n2cc(CO)nn2)=C1Cl (stereo not drawn)	.	193.2*	21.0	-6.7	.
C[C@H](CO)N1C[C@H](C)[C@H](CN(C)C(=O)Nc2ccc(C(F)(F)F)cc2)Oc2ccc(NC(=O)Nc3ccc(C(F)(F)F)cc3)cc2CC1=O	0.4	.	19.1	-6.5	-14.1
C[C@@H]1CN([C@H](C)CO)C(=O)c2cc(NS(C)(=O)=O)ccc2O[C@@H](C)CCCCO[C@H]1CN(C)Cc1ccc(C(=O)O)cc1	2.0	.	.	9.7	2.2
Cn1c(=O)c2c(nc(N3CCCCCC3)n2Cc2cccc3ccccc23)n(C)c1=O	.	-4.0	64.2	-23.8	.
C[C@@H]1CCCCO[C@H](CN(C)C(=O)Cc2ccccc2)[C@H](C)CN([C@H](C)CO)C(=O)c2cc(NC(=O)Nc3ccc(F)cc3)ccc2O1	-2.8	.	.	3.6	-7.5
C[C@H]1CN([C@@H](C)CO)S(=O)(=O)c2ccc(Br)cc2O[C@@H]1CN(C)S(=O)(=O)c1ccc(F)cc1	-1.1	.	87.5*	0.7	2.6
COc1ccc(OCC(=O)NNC(=O)c2c(-c3ccccc3Cl)noc2C)cc1	-3.6	-1.1	1.1	61.7*	0.2
CC(C)NC(=O)N(C)C[C@@H]1Oc2cc(-c3ccncc3)ccc2S(=O)(=O)N([C@H](C)CO)C[C@H]1C	-3.3	.	-11.3	0.2	160.1*
O=C(CCS(=O)(=O)c1ccccc1)Nc1ncc([N+](=O)[O-])s1	4.0	20.5	74.8*	-3.6	-3.1
CCOC(=O)C1CCN(c2ccc([N+](=O)[O-])c(C(C)=O)c2)CC1	5.4	115.5*	0.7	0.3	-0.7
CCOC(=O)c1cc(NC(=O)NCc2ccco2)c(C)nc1C	.	-3.7	82.6*	-1.4	.
CCN1C(=O)/C(=C2\C=Cc3cc(C)ccc3N2CC)OC1=S	.	-68.2	2.0	-6.3	.
Nc1nn(S(=O)(=O)c2cccc3nsnc23)cc1-c1ccc(Br)cc1	.	5.9	95.5*	-13.6	.
COc1ccc(N2Nc3n[nH]c(N)c3N2)cc1	.	-3.1	106.2*	3.6	.
O=C(NCC(F)(F)F)[C@H]1[C@H](CO)[C@H]2Cn3c(cccc3=O)[C@@H]1N2CC1CCCC1	-2.0	.	.	-2.2	3.7
SMILES	ERAP1 inh	Rtt109 Vps75	C2C12 statin	PGC1a acetyl inh	S100A4 MyoIIA
Cc1cccc(Nc2cc(=O)[nH]c(=O)[nH]2)c1C	.	17.7	.	.	.
CCn1c(CNc2ccc(F)cc2)nnc1SCC(=O)Nc1ccc(OC)cc1	.	6.1	119.0*	-22.6	.
C=CCNC(=O)c1c(CSc2ccc(Cl)cc2)noc1C(=O)NCCC	.	-4.6	-9.1	-9.3	.
Cc1cccc(N2C(S)=C(C#N)C(=O)NC2c2cccs2)c1 (stereo not drawn)	.	121.0*	.	4.1	.
C[C@@H](NC(=O)C[C@@H]1C[C@H]2c3cc(NC(=O)c4cccnc4)ccc3O[C@H]2[C@H](CO)O1)c1ccccc1	1.0	.	0.6	-1.5	-0.7
COCC#Cc1cnc2c(c1)C(=O)N([C@H](C)CO)C[C@H](C)[C@H](CN(C)C(=O)C1CCCCC1)O2	-5.4	.	22.7	7.4	3.1
O=C(OCC(=O)N1CCOCC1)c1ccccc1SCC(=O)N1CCCC1	.	-12.8	118.4*	2.9	.
C/C(=N\NC(=O)CN1CCCCC1)c1ccccc1O	7.3	4.7	3.7	43.8*	0.0
CCC(=O)N1C[C@H](C)[C@@H](OC)CN(C)C(=O)c2ccc(NC(=O)NC(C)C)cc2OC[C@H]1C	-4.3	.	5.5	-6.9	-1.0
C[C@H]1CN([C@@H](C)CO)C(=O)c2cc(C3=CCCCC3)cnc2O[C@@H]1CN(C)Cc1ccccc1F	-0.6	.	38.4	-14.9	15.1
Cc1ccc(NC(=O)c2cccc(OCc3c(C)noc3C)c2)cc1	.	14.2	105.1*	-15.1	.
COc1ccc(-n2cnc3scc(-c4ccc(OC)c(OC)c4)c3c2=O)cc1	-1.2	62.5*	-17.0	-2.4	-4.4
COc1cc(/C=N/NC(=O)c2ccc(O)cc2)ccc1OCC(=O)Nc1cccc([N+](=O)[O-])c1	-3.2	-1.7	8.7	52.3*	-1.2
O=S(=O)(N[C@H]1CC[C@@H](CCn2cc(Cc3ccccc3)nn2)O[C@H]1CO)c1ccccc1F	1.2	.	2.4	-5.1	-1.4
CCOC(=O)c1cc(NC(=O)Nc2ccccc2Cl)c(C)nc1C	-10.9	-4.8	.	8.3	-7.4
Cc1ccc(S(=O)(=O)O/N=C2\CCCc3ccccc32)cc1	.	-3.1	26.0	7.3	.
CC(=O)Nc1cccc(OCc2cccc([N+](=O)[O-])c2)c1	3.6	-1.9	.	.	1.5
C=CCn1c(-c2ccccc2)c[nH]c1=S	.	-0.8	-12.7	-2.7	.
CCOc1ccc(-c2noc(CCC(=O)NC)n2)cc1OCC	.	3.2	95.4*	6.1	.
Cc1cc(NS(=O)(=O)c2ccc(Cl)cc2)nn1CC(=O)NCc1ccco1	.	-0.7	97.8*	-6.6	.
COCC(=O)N1[C@H](CO)[C@@H](c2ccccc2)C12CN(C(=O)Cc1ccccn1)C2	2.0	.	.	-4.0	96.8*
CC(C)(C)NC(=O)CN(C(=O)Cn1nnc(-c2ccccc2F)n1)c1cccc2c1CCCC2	.	-2.6	153.4*	-6.0	.
N#Cc1cccc(-c2ccc(C3[C@@H]4CN(Cc5ccccc5F)C[C@H]3N4)cc2)c1 (stereo partly drawn)	3.4	.	.	47.6*!	7.0
COc1ccc(C2C3=C(CCCC3=O)N(CC(=O)O)C3=C2C(=O)CCC3)cc1Br	23.9	.	-0.5	6.2	-2.1
